# Experimental data taken from ChEMBL document CHEMBL3091324, “The optimization of aminooxadiazoles as orally active inhibitors of Cdc7” (Bioorg Med Chem Lett, 2013).
# Experiments:
# [1] = Intrinsic clearance in rat liver microsomes; format: ADME; conditions: read-out: CLH
# [2] = Intrinsic clearance in human liver microsomes; format: ADME; conditions: read-out: CLH
# [3] = molecular target: CDC7/DBF4 (Cell division cycle 7-related protein kinase/Activator of S phase kinase) (Homo sapiens, UniProt O00311); assay: Inhibition of Cdc7/Dbf4 (unknown origin)-mediated MCM2 phosphorylation at Ser53 by protein A amplified luminescent proximity homogeneous assay; format: protein-complex assay
# [4] = molecular target: Cyclin-dependent kinase 2/cyclin E1 (Homo sapiens, UniProt P24941); assay: Inhibition of CDK2/cyclin E (unknown origin) using ULight peptide as substrate by HTRF assay; format: protein-complex assay
# [5] = molecular target: Cell division cycle 7-related protein kinase (Homo sapiens, UniProt O00311); assay: Inhibition of Cdc7-mediated MCM2 phosphorylation at Ser53 in human HCT116 cells after 14 hrs by immunostaining assay; format: cell-based, HCT-116
# [6] = molecular target: Cyclin-dependent kinase 1/cyclin B1 (Homo sapiens, UniProt P06493); assay: Inhibition of CDK1/cyclin B (unknown origin) by HTRF assay; format: protein-complex assay
# [7] = Solubility of the compound in simulated intestinal fluid; format: ADME
# Plasma [8] = assay: Unbound plasma concentration in NCR/nude mouse xenografted with human HCT116 cells at 100 mg/kg, po measured at 6 hrs by LC-MS analysis; format: ADME, organism-based, HCT-116; parameters: dose 100 mg/kg, route oral; conditions: in vivo
# Method in brief: (§1)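 Female NCR/nude mice (n = 3) dosed orally at 100 mg/kg; plasma sampled at 6 and 16 h; unbound concentration calculated from total plasma concentration and percent free fraction in mouse plasma.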
# CDK9/cyclin T1 = CDK9/cyclin T1 (Homo sapiens, UniProt P50750); assay: Inhibition of CDK9/cyclin T1 (unknown origin) using 4eBP1 ULight peptide as substrate by HTRF assay; format: protein-complex assay
# Mus musculus [9] = assay: In vivo inhibition of Cdc7 in tumor of NCR/nude mouse xenografted with human HCT116 cells assessed as remaining Ser53 phosphorylated MCM2 level at 100 mg/kg, po measured at 16 hrs relative to control; format: functional, HCT-116
# Method in brief: (§2)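 Female NCR/nude mice (n = 3 per group) given single oral dose of 100 mg/kg; pMCM2 levels measured at 6 and 16 h, expressed as % remaining versus vehicle control group; significance by one-way ANOVA with Dunnett's test.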
# [10] = Clearance in rat at 1 mg/kg, iv and 5 mg/kg, po; format: ADME, organism-based; conditions: in vivo
# Mus musculus [11] = assay: In vivo inhibition of Cdc7 in tumor of NCR/nude mouse xenografted with human HCT116 cells assessed as remaining Ser53 phosphorylated MCM2 level at 100 mg/kg, po measured at 6 hrs relative to control; format: functional, HCT-116; method in brief: as §2
# [12] = Oral bioavailability rat in 5 mg/kg; format: ADME, organism-based; conditions: in vivo
# [13] = Mean residence time in rat at 1 mg/kg, iv and 5 mg/kg, po; format: ADME, organism-based; conditions: in vivo
# [14] = Volume of distribution at steady state in rat at 1 mg/kg, iv and 5 mg/kg, po; format: ADME, organism-based; conditions: in vivo, read-out: Vdss
# Plasma [15] = assay: Unbound plasma concentration in NCR/nude mouse xenografted with human HCT116 cells at 100 mg/kg, po measured at 16 hrs by LC-MS analysis; format: ADME, organism-based, HCT-116; parameters: dose 100 mg/kg, route oral; conditions: in vivo; method in brief: as §1
# HCT-116 = assay: Cytotoxicity against human HCT116 cells assessed as cell viability after days by CellTiterGlo assay; format: functional, cell-based
# Method in brief: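 HCT-116 cells exposed to compound for 4 d; cell viability IC50 determined.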
# Homo sapiens = species on record: Homo sapiens; assay: Selectivity ratio of IC50 for CDK2/cyclin E (unknown origin) to IC50 for Cdc7/Dbf4 (unknown origin)
# Hepatocyte = assay: Drug metabolism in rat hepatocytes assessed as GSH adduct level; format: ADME, cell-based
# Mus musculus [16] = assay: In vivo inhibition of Cdc7-mediated MCM2 phosphorylation at Ser53 in tumor of NCR/nude mouse xenografted with human HCT116 cells at 100 mg/kg, po; format: functional, organism-based; parameters: dose 100 mg/kg; conditions: HCT-116, TDE = time-dependent effect; method in brief: as §2
# [17] = Volume of distribution at steady state in rat at 2 mg/kg, iv and 2 mg/kg, po; format: ADME, organism-based; conditions: in vivo, read-out: Vdss
# [18] = Clearance in rat at 2 mg/kg, iv and 2 mg/kg, po; format: ADME, organism-based; conditions: in vivo
# [19] = Mean residence time in rat at 2 mg/kg, iv and 2 mg/kg, po; format: ADME, organism-based; conditions: in vivo
# [20] = Oral bioavailability rat in 2 mg/kg; format: ADME, organism-based; conditions: in vivo
# [21] = Mean residence time in rat at 2 mg/kg, iv; format: ADME, organism-based; parameters: dose 2 mg/kg, route intravenous; conditions: in vivo
# [22] = Volume of distribution at steady state in rat at 2 mg/kg, iv; format: ADME, organism-based; parameters: dose 2 mg/kg, route intravenous; conditions: in vivo, read-out: Vdss
# [23] = Clearance in rat at 2 mg/kg, iv; format: ADME, organism-based; parameters: dose 2 mg/kg, route intravenous; conditions: in vivo
# [24] = Clearance in rat at 2 mg/kg, iv and 5 mg/kg, po; format: ADME, organism-based; conditions: in vivo
# [25] = Mean residence time in rat at 2 mg/kg, iv and 5 mg/kg, po; format: ADME, organism-based; conditions: in vivo
# [26] = Volume of distribution at steady state in rat at 2 mg/kg, iv and 5 mg/kg, po; format: ADME, organism-based; conditions: in vivo, read-out: Vdss
# CDK9/cyclin T1, sequence (O60563 whole entry): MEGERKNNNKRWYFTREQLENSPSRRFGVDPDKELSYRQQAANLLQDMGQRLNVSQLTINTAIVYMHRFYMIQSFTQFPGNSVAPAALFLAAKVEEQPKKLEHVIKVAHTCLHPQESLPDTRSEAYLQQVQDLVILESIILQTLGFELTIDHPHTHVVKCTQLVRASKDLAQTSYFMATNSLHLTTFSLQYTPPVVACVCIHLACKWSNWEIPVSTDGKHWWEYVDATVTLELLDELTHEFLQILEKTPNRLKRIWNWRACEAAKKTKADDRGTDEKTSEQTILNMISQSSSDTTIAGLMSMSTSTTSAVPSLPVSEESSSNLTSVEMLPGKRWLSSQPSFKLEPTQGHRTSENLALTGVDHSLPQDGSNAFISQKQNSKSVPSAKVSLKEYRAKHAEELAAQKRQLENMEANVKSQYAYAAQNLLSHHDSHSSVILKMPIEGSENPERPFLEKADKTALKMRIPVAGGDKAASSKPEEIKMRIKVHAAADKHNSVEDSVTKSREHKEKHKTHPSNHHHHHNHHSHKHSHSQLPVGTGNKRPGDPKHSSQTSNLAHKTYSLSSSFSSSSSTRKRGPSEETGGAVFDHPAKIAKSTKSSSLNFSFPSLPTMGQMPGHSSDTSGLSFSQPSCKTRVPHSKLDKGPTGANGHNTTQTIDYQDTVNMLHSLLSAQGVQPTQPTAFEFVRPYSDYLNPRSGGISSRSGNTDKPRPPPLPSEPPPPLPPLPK
# CDK9/cyclin T1, sequence (P50750 whole entry): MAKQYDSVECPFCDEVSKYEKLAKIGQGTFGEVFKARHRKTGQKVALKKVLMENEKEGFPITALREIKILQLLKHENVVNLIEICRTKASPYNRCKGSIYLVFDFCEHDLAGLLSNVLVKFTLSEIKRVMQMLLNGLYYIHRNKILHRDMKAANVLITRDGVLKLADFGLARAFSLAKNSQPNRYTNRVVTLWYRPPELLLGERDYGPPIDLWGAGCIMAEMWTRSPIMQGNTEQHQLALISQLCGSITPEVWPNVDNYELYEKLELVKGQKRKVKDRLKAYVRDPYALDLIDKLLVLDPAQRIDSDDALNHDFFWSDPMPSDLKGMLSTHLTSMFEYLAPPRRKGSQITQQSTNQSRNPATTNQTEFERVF
# CDC7/DBF4 (Cell division cycle 7-related protein kinase/Activator of S phase kinase), sequence (Q9UBU7 whole entry): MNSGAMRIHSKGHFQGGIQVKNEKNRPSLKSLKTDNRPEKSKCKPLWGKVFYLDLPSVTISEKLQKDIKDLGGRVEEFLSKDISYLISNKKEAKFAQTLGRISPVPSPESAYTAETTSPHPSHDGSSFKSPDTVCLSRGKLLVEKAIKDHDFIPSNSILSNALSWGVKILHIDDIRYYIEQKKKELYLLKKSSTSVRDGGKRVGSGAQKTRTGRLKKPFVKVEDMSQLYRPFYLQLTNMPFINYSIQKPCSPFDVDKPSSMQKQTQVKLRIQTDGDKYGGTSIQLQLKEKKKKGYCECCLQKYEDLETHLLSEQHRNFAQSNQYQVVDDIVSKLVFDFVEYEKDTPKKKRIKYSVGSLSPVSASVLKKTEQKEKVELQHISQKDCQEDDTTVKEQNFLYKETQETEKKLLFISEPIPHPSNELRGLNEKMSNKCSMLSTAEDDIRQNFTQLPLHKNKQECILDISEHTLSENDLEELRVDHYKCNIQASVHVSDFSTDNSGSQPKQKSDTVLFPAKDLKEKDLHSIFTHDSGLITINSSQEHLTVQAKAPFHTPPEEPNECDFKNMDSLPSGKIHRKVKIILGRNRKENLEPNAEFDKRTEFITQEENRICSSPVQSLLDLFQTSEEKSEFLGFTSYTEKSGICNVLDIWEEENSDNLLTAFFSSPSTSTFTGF
# CDC7/DBF4 (Cell division cycle 7-related protein kinase/Activator of S phase kinase), sequence (O00311 whole entry): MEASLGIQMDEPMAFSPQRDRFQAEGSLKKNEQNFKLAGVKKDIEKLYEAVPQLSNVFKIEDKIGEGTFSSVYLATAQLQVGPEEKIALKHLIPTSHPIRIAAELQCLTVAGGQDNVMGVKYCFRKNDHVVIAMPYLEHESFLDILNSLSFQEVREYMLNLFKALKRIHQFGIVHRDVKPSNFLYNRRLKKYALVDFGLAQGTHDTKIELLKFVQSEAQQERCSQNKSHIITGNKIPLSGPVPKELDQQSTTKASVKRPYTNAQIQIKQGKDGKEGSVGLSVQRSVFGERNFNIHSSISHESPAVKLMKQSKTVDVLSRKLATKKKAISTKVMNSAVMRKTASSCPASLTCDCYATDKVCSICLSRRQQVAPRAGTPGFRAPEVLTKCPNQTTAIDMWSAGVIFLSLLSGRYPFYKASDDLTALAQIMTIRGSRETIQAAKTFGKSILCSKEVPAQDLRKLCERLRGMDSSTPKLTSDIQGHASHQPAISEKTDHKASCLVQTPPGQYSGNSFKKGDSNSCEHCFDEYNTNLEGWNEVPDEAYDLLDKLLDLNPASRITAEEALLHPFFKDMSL
# Cell division cycle 7-related protein kinase, sequence (O00311 whole entry): as above
# Cyclin-dependent kinase 1/cyclin B1, sequence (P06493 whole entry): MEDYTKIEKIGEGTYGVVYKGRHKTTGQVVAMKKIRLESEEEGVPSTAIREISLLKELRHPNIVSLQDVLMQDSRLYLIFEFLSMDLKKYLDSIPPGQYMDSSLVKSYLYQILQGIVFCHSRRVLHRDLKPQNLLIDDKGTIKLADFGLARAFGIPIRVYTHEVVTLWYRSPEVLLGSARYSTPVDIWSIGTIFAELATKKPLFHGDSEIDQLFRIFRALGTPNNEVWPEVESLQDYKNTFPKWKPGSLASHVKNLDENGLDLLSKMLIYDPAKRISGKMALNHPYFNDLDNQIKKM
# Cyclin-dependent kinase 1/cyclin B1, sequence (P14635 whole entry, further chain): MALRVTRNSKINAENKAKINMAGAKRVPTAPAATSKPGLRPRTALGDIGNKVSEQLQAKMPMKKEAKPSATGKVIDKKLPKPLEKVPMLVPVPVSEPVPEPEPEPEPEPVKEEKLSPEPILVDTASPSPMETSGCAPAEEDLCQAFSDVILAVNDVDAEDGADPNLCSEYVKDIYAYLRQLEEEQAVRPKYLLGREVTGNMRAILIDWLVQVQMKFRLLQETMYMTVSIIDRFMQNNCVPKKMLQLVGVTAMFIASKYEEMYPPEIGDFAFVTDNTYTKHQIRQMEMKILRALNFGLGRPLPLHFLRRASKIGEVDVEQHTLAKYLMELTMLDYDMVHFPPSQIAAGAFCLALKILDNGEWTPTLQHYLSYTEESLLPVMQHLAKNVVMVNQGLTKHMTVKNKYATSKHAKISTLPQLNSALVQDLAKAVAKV
Structure (SMILES),microsomal CLint [1],microsomal CLint [2],IC50 [3],IC50 [4],IC50 [5],other results
C[C@H](Nc1nnc(-c2c[nH]c3ncccc23)o1)c1ccccc1,17 µL/min/mg,15 µL/min/mg,35 nM,98 nM,2600 nM,
Fc1ncccc1[C@H](Nc1nnc(-c2c[nH]c3ncccc23)o1)C1CC1,80 µL/min/mg,21 µL/min/mg,0.69 nM,490 nM,51 nM,IC50 [6]: 7300 nM; solubility [7]: 200 µg/mL; Cp(f) (Plasma [8]): 1300 nM; IC50 (CDK9/cyclin T1): 120 nM; Remaining Ser53 phospho-MCM2 vs control (Mus musculus [9]): 41%; clearance [10]: 75 mL/min/kg; Remaining phospho-MCM2 (% of control) (Mus musculus [11]): 40%; bioavailability [12]: 41%; MRT [13]: 1.3 h; Vd [14]: 5.9 L/kg; Cp(f) (Plasma [15]): 70 nM; IC50 (HCT-116): 1800 nM
c1ccc(CNc2nnc(-c3nc4ccncc4s3)o2)cc1,66 µL/min/mg,23 µL/min/mg,2300 nM,19000 nM,> 50000 nM,
Fc1ccc(CNc2nnc(-c3c[nH]c4ncccc34)o2)cc1,58 µL/min/mg,47 µL/min/mg,25 nM,98 nM,690 nM,Ratio IC50 (Homo sapiens): 4
C[C@@H](Nc1nnc(-c2c[nH]c3ncccc23)o1)c1ccccc1,25 µL/min/mg,64 µL/min/mg,32 nM,310 nM,370 nM,Drug metabolism (Hepatocyte): Active
Fc1cnc2[nH]cc(-c3nnc(N[C@@H](c4cccnc4F)C4CC4)o3)c2c1,20 µL/min/mg,< 14 µL/min/mg,1.1 nM,670 nM,32 nM,IC50 [6]: 6600 nM; solubility [7]: 160 µg/mL; Cp(f) (Plasma [8]): 610 nM; IC50 (CDK9/cyclin T1): 460 nM; Remaining Ser53 phospho-MCM2 vs control (Mus musculus [9]): 30%; clearance [10]: 28.3 mL/min/kg; Remaining phospho-MCM2 (% of control) (Mus musculus [11]): 46%; bioavailability [12]: 50%; MRT [13]: 1.9 h; Vd [14]: 3.3 L/kg; Activity (Mus musculus [16]): tde; Cp(f) (Plasma [15]): 300 nM; IC50 (HCT-116): 2400 nM
Nc1n[nH]c2ccc(-c3nnc(NCc4ccccc4)o3)cc12,74 µL/min/mg,26 µL/min/mg,11 nM,230 nM,1200 nM,
Fc1ccccc1CNc1nnc(-c2c[nH]c3ncccc23)o1,46 µL/min/mg,32 µL/min/mg,35 nM,580 nM,1600 nM,Ratio IC50 (Homo sapiens): 17
Fc1ccccc1[C@H](Nc1nnc(-c2c[nH]c3ncccc23)o1)C1CC1,63 µL/min/mg,59 µL/min/mg,0.85 nM,240 nM,20 nM,IC50 [6]: 1600 nM; solubility [7]: 5 µg/mL; Cp(f) (Plasma [8]): 150 nM; IC50 (CDK9/cyclin T1): 31 nM; Remaining Ser53 phospho-MCM2 vs control (Mus musculus [9]): 46%; clearance [24]: 33.3 mL/min/kg; MRT [25]: 2.7 h; Remaining phospho-MCM2 (% of control) (Mus musculus [11]): 38%; bioavailability [12]: 35%; Vd [26]: 5.3 L/kg; Cp(f) (Plasma [15]): 60 nM; IC50 (HCT-116): 880 nM
c1ccc(CNc2nnc(-c3c[nH]c4ncccc34)o2)cc1,40 µL/min/mg,31 µL/min/mg,24 nM,150 nM,780 nM,Ratio IC50 (Homo sapiens): 6
CC(C)(Nc1nnc(-c2c[nH]c3ncccc23)o1)c1ccccc1,35 µL/min/mg,30 µL/min/mg,120 nM,7 nM,6200 nM,
CC[C@@H](Nc1nnc(-c2c[nH]c3ncccc23)o1)c1ccccc1,29 µL/min/mg,70 µL/min/mg,4 nM,1700 nM,150 nM,
c1cnc2[nH]cc(-c3nnc(NCc4ccncc4)o3)c2c1,37 µL/min/mg,< 14 µL/min/mg,110 nM,350 nM,12000 nM,

# Further lines, with some results ahead:
microsomal CLint [1],microsomal CLint [2],IC50 [3],IC50 [4],IC50 [5],Structure (SMILES),other results
34 µL/min/mg,< 14 µL/min/mg,1.5 nM,750 nM,130 nM,Fc1ccccc1[C@H](Nc1nnc(-c2c[nH]c3ncncc23)o1)C1CC1,IC50 [6]: > 50000 nM; IC50 (CDK9/cyclin T1): 880 nM
< 14 µL/min/mg,< 14 µL/min/mg,770 nM,33000 nM,> 50000 nM,O=C1Cc2cc(-c3nnc(NCc4ccccc4)o3)ccc2N1,
30 µL/min/mg,< 14 µL/min/mg,190 nM,610 nM,7100 nM,c1cncc(CNc2nnc(-c3c[nH]c4ncccc34)o2)c1,
14 µL/min/mg,< 14 µL/min/mg,170 nM,2500 nM,13000 nM,c1ccc(CNc2nnc(-c3c[nH]c4ncccc34)o2)nc1,
31 µL/min/mg,56 µL/min/mg,1 nM,1600 nM,71 nM,c1ccc([C@H](Nc2nnc(-c3c[nH]c4ncccc34)o2)C2CC2)cc1,
56 µL/min/mg,49 µL/min/mg,10 nM,6800 nM,3200 nM,Fc1cc2cc(-c3nnc(NCc4ccccc4)o3)ccc2cn1,
45 µL/min/mg,27 µL/min/mg,1.8 nM,1900 nM,60 nM,Fc1cnccc1[C@H](Nc1nnc(-c2c[nH]c3ncccc23)o1)C1CC1,IC50 [6]: > 50000 nM; Vd [17]: 6.1 L/kg; solubility [7]: 200 µg/mL; Cp(f) (Plasma [8]): 2000 nM; clearance [18]: 75 mL/min/kg; IC50 (CDK9/cyclin T1): 940 nM; Remaining Ser53 phospho-MCM2 vs control (Mus musculus [9]): 24%; MRT [19]: 1.4 h; Remaining phospho-MCM2 (% of control) (Mus musculus [11]): 62%; Activity (Mus musculus [16]): tde; bioavailability [20]: 14%; Cp(f) (Plasma [15]): 450 nM; IC50 (HCT-116): 5700 nM
71 µL/min/mg,54 µL/min/mg,10 nM,61 nM,580 nM,Fc1cccc(CNc2nnc(-c3c[nH]c4ncccc34)o2)c1,Ratio IC50 (Homo sapiens): 6
166 µL/min/mg,120 µL/min/mg,17 nM,350 nM,710 nM,c1ccc(CNc2nnc(-c3ccc4cnccc4c3)o2)cc1,MRT [21]: 0.2 h; Vd [22]: 4.3 L/kg; clearance [23]: 300 mL/min/kg
30 µL/min/mg,69 µL/min/mg,590 nM,47000 nM,> 50000 nM,O=c1[nH]c2ccc(-c3nnc(NCc4ccccc4)o3)cc2o1,
402 µL/min/mg,98 µL/min/mg,20 nM,170 nM,730 nM,c1ccc(CNc2nnc(-c3ccc4[nH]ncc4c3)o2)cc1,
413 µL/min/mg,< 14 µL/min/mg,3.9 nM,4000 nM,250 nM,Fc1ccc2c(-c3nnc(N[C@@H](c4cccnc4F)C4CC4)o3)c[nH]c2n1,IC50 [6]: > 50000 nM; IC50 (CDK9/cyclin T1): 2400 nM
51 µL/min/mg,66 µL/min/mg,2 nM,1200 nM,140 nM,CC(C)[C@@H](Nc1nnc(-c2c[nH]c3ncccc23)o1)c1ccccc1,
